From ChEMBL document CHEMBL1275556, “High prevalence of plasmid-mediated quinolone resistance genes qnr and aac(6')-Ib-cr in clinical isolates of Enterobacteriaceae from nine teaching hospitals in China” (2008)
≈ marks a conversion by molar mass, not a printed value.

How the values were obtained:
Format in all cases: functional
Enterobacter cloacae [1] = experiment: Antimicrobial activity against aac(6')-Ib-cr-negative Enterobacter cloacae WH42T harboring qnrA gene by agar dilution method in presence of Tazobactam
How it was run: (§1)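 MICs were determined by the CLSI agar dilution method (M7-A7) and interpreted against CLSI M100-S17 breakpoints.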

Citrobacter freundii [2] = experiment: Antimicrobial activity against aac(6')-Ib-cr-positive Citrobacter freundii TJ15T harboring wild-type GyrA, ParC, GyrB genes by agar dilution method in presence of Tazobactam; how it was run: as §1
Enterobacter cloacae [3] = experiment: Antimicrobial activity against aac(6')-Ib-cr-negative Enterobacter cloacae FJ61T harboring qnrS gene by agar dilution method in presence of Tazobactam; how it was run: as §1
Klebsiella pneumoniae [4] = experiment: Antimicrobial activity against aac(6')-Ib-cr-positive Klebsiella pneumoniae JN132T harboring qnrB gene by agar dilution method in presence of Tazobactam
How it was run: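 Transconjugants came from conjugation of qnr and/or aac(6')-Ib-cr donors into azide-resistant E. coli J53. […] MICs were measured by CLSI agar dilution (M7-A7) and interpreted per M100-S17.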

Klebsiella pneumoniae [5] = experiment: Antimicrobial activity against aac(6')-Ib-cr-positive Klebsiella pneumoniae GZ40T harboring qnrB gene by agar dilution method in presence of Tazobactam; how it was run: as §1
Enterobacter cloacae [6] = experiment: Antimicrobial activity against aac(6')-Ib-cr-negative Enterobacter cloacae FJ61 harboring GyrA S83I, GyrA D87A, ParC S80I mutant, wild-type GyrB and qnrS genes by agar dilution method in presence of Tazobactam; how it was run: as §1
Enterobacter cloacae [7] = experiment: Antimicrobial activity against aac(6')-Ib-cr-negative Enterobacter cloacae GZ51T harboring qnrA gene by agar dilution method in presence of Tazobactam; how it was run: as §1
Klebsiella pneumoniae [8] = experiment: Antimicrobial activity against aac(6')-Ib-cr-positive Klebsiella pneumoniae JN132 harboring GyrA S83I, ParC S80I mutant, wild-type GyrB and qnrB genes by agar dilution method in presence of Tazobactam
How it was run: (§2)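 MICs measured by CLSI agar dilution (M7-A7) and interpreted against CLSI M100-S17 breakpoints. Strains were clinical Enterobacteriaceae isolates or the azide-resistant E. coli J53 recipient.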

Citrobacter freundii [9] = experiment: Antimicrobial activity against aac(6')-Ib-cr-positive Citrobacter freundii JN1 harboring GyrA T83I, ParC S80I mutant, wild-type GyrB and qnrA genes by agar dilution method in presence of Tazobactam
How it was run: (§3)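 MICs were determined by CLSI agar dilution (M7-A7) and interpreted by CLSI M100-S17 breakpoints. The curator's line names the β-lactamase inhibitor added.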

Escherichia coli [10] = experiment: Antimicrobial activity against aac(6')-Ib-cr-negative Escherichia coli PU12 harboring GyrA S83L mutant, wild-type GyrB, ParC and qnrS genes by agar dilution method in presence of Tazobactam; how it was run: as §2
Enterobacter cloacae [11] = experiment: Antimicrobial activity against aac(6')-Ib-cr-negative Enterobacter cloacae GZ47T harboring qnrB gene by agar dilution method in presence of Tazobactam; how it was run: as §1
Enterobacter cloacae [12] = experiment: Antimicrobial activity against aac(6')-Ib-cr-negative Enterobacter cloacae GZ51 harboring qnrA gene by agar dilution method in presence of Tazobactam; how it was run: as §1
Klebsiella pneumoniae [13] = experiment: Antimicrobial activity against aac(6')-Ib-cr-positive Klebsiella pneumoniae JN41 harboring GyrA S83I, ParC S80I mutant, wild-type GyrB and qnrB genes by agar dilution method in presence of Tazobactam; how it was run: as §2
Klebsiella pneumoniae [14] = experiment: Antimicrobial activity against aac(6')-Ib-cr-positive Klebsiella pneumoniae JN41 harboring GyrA S83I, ParC S80I mutant, wild-type GyrB and qnrB genes by agar dilution method
How it was run: (§4)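 MICs were determined on clinical isolates by CLSI agar dilution (M7-A7) and interpreted against CLSI M100-S17 breakpoints.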

Citrobacter freundii [15] = experiment: Antimicrobial activity against aac(6')-Ib-cr-positive Citrobacter freundii TJ15 harboring GyrA T83I, ParC S80I mutant, wild-type GyrB, qnrB genes by agar dilution method; how it was run: as §1
Klebsiella pneumoniae [16] = experiment: Antimicrobial activity against aac(6')-Ib-cr-positive Klebsiella pneumoniae SY26 harboring GyrA S83I, ParC S80I mutant, wild-type GyrB and qnrB genes by agar dilution method; how it was run: as §4
Escherichia coli [17] = experiment: Antimicrobial activity against aac(6')-Ib-cr-positive Escherichia coli FJ3 harboring GyrA S83L, ParC S80R mutant, wild-type GyrB and qnrB genes by agar dilution method; how it was run: as §1
Enterobacter cloacae [18] = experiment: Antimicrobial activity against aac(6')-Ib-cr-negative Enterobacter cloacae GZ47T harboring qnrB gene by agar dilution method
Escherichia coli [19] = experiment: Antimicrobial activity against aac(6')-Ib-cr-negative Escherichia coli PU12 harboring GyrA S83L mutant, wild-type GyrB, ParC and qnrS genes by agar dilution method; how it was run: as §1
Enterobacter cloacae [20] = experiment: Antimicrobial activity against aac(6')-Ib-cr-negative Enterobacter cloacae WH42T harboring qnrA gene by agar dilution method
Enterobacter cloacae [21] = experiment: Antimicrobial activity against aac(6')-Ib-cr-negative Enterobacter cloacae SH39T harboring qnrA gene by agar dilution method in presence of clavulanic acid
How it was run: (§5)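 Transconjugants came from conjugation of qnr and/or aac(6')-Ib-cr-carrying donors with azide-resistant E. coli J53. […] MICs were determined by CLSI agar dilution (M7-A7) and interpreted by M100-S17.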

Enterobacter cloacae [22] = experiment: Antimicrobial activity against aac(6')-Ib-cr-negative Enterobacter cloacae SH39 harboring GyrA S83I, ParC S80I mutant, wild-type GyrB and qnrA genes by agar dilution method
Citrobacter freundii [23] = experiment: Antimicrobial activity against aac(6')-Ib-cr-positive Citrobacter freundii JS33T harboring qnrA gene by agar dilution method in presence of clavulanic acid; how it was run: as §5
Enterobacter cloacae [24] = experiment: Antimicrobial activity against aac(6')-Ib-cr-positive Enterobacter cloacae FJ63T harboring qnrS gene by agar dilution method in presence of clavulanic acid; how it was run: as §5
Enterobacter cloacae [25] = experiment: Antimicrobial activity against aac(6')-Ib-cr-negative Enterobacter cloacae WH42 harboring wild-type GyrA, ParC, GyrB and qnrA genes by agar dilution method in presence of clavulanic acid; how it was run: as §1
Citrobacter freundii [26] = experiment: Antimicrobial activity against aac(6')-Ib-cr-positive Citrobacter freundii JN1T by agar dilution method; how it was run: as §1
Citrobacter freundii [27] = experiment: Antimicrobial activity against aac(6')-Ib-cr-positive Citrobacter freundii JN1 harboring GyrA T83I, ParC S80I mutant, wild-type GyrB and qnrA genes by agar dilution method; how it was run: as §1
Citrobacter freundii [28] = experiment: Antimicrobial activity against aac(6')-Ib-cr-positive Citrobacter freundii JN1 harboring GyrA T83I, ParC S80I mutant, wild-type GyrB and qnrA genes by agar dilution method in presence of clavulanic acid; how it was run: as §1
Enterobacter cloacae [29] = experiment: Antimicrobial activity against aac(6')-Ib-cr-negative Enterobacter cloacae GZ47 harboring qnrB and qnrS genes by agar dilution method
Citrobacter freundii [30] = experiment: Antimicrobial activity against aac(6')-Ib-cr-positive Citrobacter freundii TJ15 harboring GyrA T83I, ParC S80I mutant, wild-type GyrB, qnrB genes by agar dilution method in presence of clavulanic acid; how it was run: as §3
Citrobacter freundii [31] = experiment: Antimicrobial activity against aac(6')-Ib-cr-positive Citrobacter freundii JN1T by agar dilution method in presence of clavulanic acid; how it was run: as §5
Enterobacter cloacae [32] = experiment: Antimicrobial activity against aac(6')-Ib-cr-negative Enterobacter cloacae GZ51T harboring qnrA gene by agar dilution method in presence of clavulanic acid; how it was run: as §5

How did the MIC (Enterobacter cloacae [1]) turn out when `CCN1CCN(C(=O)N[C@@H](C(=O)N[C@@H]2C(=O)N3[C@@H]2SC(C)(C)[C@@H]3C(=O)O)c2ccccc2)C(=O)C1=O` [PIPERACILLIN] was run?
Its MIC is 1 µg/mL.

What about the MIC (Citrobacter freundii [2]) of the same molecule?
The MIC was 1 µg/mL.

What about the MIC (Enterobacter cloacae [3]) of the same molecule?
Its MIC is 1 µg/mL.

What about the MIC (Klebsiella pneumoniae [4]) of the same molecule?
Its MIC is 4 µg/mL.

And the MIC (Klebsiella pneumoniae [5])?
The MIC was 1 µg/mL.

And the MIC (Enterobacter cloacae [6])?
Its MIC is 8 µg/mL.

What about the MIC (Enterobacter cloacae [7]) of the same molecule?
Its MIC is 2 µg/mL.

What about the MIC (Klebsiella pneumoniae [8]) of the same molecule?
Its MIC is 4 µg/mL.

And the MIC (Citrobacter freundii [9])?
The MIC was 16 µg/mL.

And the MIC (Escherichia coli [10])?
The MIC was 1 µg/mL.

And the MIC (Enterobacter cloacae [11])?
The MIC was 2 µg/mL.

What about the MIC (Enterobacter cloacae [12]) of the same molecule?
Its MIC is 2 µg/mL.

What about the MIC (Klebsiella pneumoniae [13]) of the same molecule?
The MIC was 4 µg/mL.

`CO/N=C(\C(=O)N[C@@H]1C(=O)N2C(C(=O)O)=C(COC(C)=O)CS[C@H]12)c1csc(N)n1` [CEFOTAXIME] was tested. Which MIC (Klebsiella pneumoniae [14]) did it give?
The MIC was 32 µg/mL (≈ 70.3 µM).

And the MIC (Citrobacter freundii [15])?
The MIC was 1 µg/mL (≈ 2.2 µM).

What about the MIC (Klebsiella pneumoniae [16]) of the same molecule?
The MIC was 8 µg/mL (≈ 17.6 µM).

What about the MIC (Escherichia coli [17]) of the same molecule?
Its MIC is 128 µg/mL (≈ 281 µM).

What about the MIC (Enterobacter cloacae [18]) of the same molecule?
The MIC was 0.25 µg/mL (≈ 0.549 µM).

And the MIC (Escherichia coli [19])?
The MIC was 16 µg/mL (≈ 35.1 µM).

What about the MIC (Enterobacter cloacae [20]) of the same molecule?
The MIC was 8 µg/mL (≈ 17.6 µM).

What about the MIC (Enterobacter cloacae [21]) of the same molecule?
Its MIC is 0.032 µg/mL.

And the MIC (Enterobacter cloacae [22])?
Its MIC is 4 µg/mL (≈ 8.78 µM).

And the MIC (Citrobacter freundii [23])?
Its MIC is 0.032 µg/mL.

What about the MIC (Enterobacter cloacae [24]) of the same molecule?
The MIC was 0.032 µg/mL.

What about the MIC (Enterobacter cloacae [25]) of the same molecule?
The MIC was 256 µg/mL.

And the MIC (Citrobacter freundii [26])?
Its MIC is 8 µg/mL (≈ 17.6 µM).

And the MIC (Citrobacter freundii [27])?
Its MIC is greater than 256 µg/mL.

What about the MIC (Citrobacter freundii [28]) of the same molecule?
The MIC was 128 µg/mL.

What about the MIC (Enterobacter cloacae [29]) of the same molecule?
Its MIC is 64 µg/mL (≈ 141 µM).

What about the MIC (Citrobacter freundii [30]) of the same molecule?
The MIC was 16 µg/mL.

And the MIC (Citrobacter freundii [31])?
The MIC was 0.032 µg/mL.

What about the MIC (Enterobacter cloacae [32]) of the same molecule?
Its MIC is 0.032 µg/mL.
